OX1R antag-1: OX1R (HCRTR1) antagonists, primary screen, fluorescence, CHO/OX1R cells, Fluo-8 calcium, orexin A | Orexin/Hypocretin receptor type 1 (Homo sapiens), O43613 | Fluo-8 calcium fluorescence | inhibition, % at 5 µM | 330,000 tested, 0.43% active | AID 434989, 2010;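 active = inhibition above its plate's threshold, mean inhibition of all tested compounds on the plate plus 3 SD, cut at about 37% in these data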;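 also: 0% = orexin A challenge wells and 100% = SB-334867-A antagonist wells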
Target sequence (O43613 whole entry, looked up): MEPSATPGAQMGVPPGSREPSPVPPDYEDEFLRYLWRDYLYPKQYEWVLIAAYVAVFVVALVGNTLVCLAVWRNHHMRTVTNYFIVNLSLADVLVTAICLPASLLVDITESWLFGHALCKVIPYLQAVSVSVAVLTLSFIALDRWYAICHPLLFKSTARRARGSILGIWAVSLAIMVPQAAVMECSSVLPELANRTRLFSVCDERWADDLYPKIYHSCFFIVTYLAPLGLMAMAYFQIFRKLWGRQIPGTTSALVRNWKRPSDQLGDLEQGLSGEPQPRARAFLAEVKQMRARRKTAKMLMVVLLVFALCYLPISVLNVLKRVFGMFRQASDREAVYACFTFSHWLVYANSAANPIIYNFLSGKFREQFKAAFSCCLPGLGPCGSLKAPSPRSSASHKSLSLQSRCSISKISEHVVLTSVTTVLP
GPR7 antag: GPR7 receptor antagonists, primary screen, cell-based, fluorescence, single concentration; AID 1861, 2009; inhibition, % at 4.4 µM; GPR7-expressing cells, fluorescence antagonist assay; Neuropeptides B/W receptor type 1 (Homo sapiens), P48145; 290,000 tested, 1.1% active; in the data active = inhibition above about 16%, passing the limit was not always enough;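 also: cells stimulated with the agonist NPW; 0% = agonist with vehicle and 100% = vehicle without agonist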
Target sequence (P48145 whole entry, looked up): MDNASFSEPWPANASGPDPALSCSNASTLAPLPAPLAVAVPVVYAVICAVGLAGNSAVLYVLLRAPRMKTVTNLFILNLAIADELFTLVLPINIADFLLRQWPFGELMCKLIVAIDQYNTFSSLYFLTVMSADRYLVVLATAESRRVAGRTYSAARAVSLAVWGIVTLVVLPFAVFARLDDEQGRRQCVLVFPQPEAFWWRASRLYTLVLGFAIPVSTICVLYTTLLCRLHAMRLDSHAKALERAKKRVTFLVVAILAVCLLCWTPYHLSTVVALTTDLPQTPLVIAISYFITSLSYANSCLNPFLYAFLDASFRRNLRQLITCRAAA
OX1R antag-2: antagonists of human orexin 1 receptor (OX1R); Orexin/Hypocretin receptor type 1 (Homo sapiens), O43613; OX1R-expressing cells, FRET antagonist read-out; inhibition, % at 6.6 µM; 330,000 tested, 1.8% active; in the data active = inhibition mostly above about 38%, no sharp cut-off; inactive = mostly below about 40%;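 also: 0% = agonist challenge alone and 100% = reference antagonist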
TRPN1 ag: zebrafish TRPN1 channel agonists, primary screen, cell-based, HEK293, calcium fluorescence; 220,000 tested, 0.18% active; HEK293 zebrafish TRPN1-YFP, Fluo-8 calcium fluorescence; 100% = response to 87 µM carbachol; activation, % at 3 µM; AID 1424, 2008; transient receptor potential cation channel N1 (TRPN1/NompC), Danio rerio;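 active = activation above its plate's cutoff, the mean activation of test wells on that plate plus 3 SD, cut at about 19% in these data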;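 also: 0% = DMSO alone and 100% = 87 µM carbachol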
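Material – zebrafish TRPN1-YFP in HEK293 cells · Doses – 3 µM single point · Schedule – dye 1 h 37 °C plus 30 min RT · Signal – Fluo-8 calcium fluorescence, excitation 470-495 nm, emission 515-575 nm · Read-out – % activation versus carbachol response · Control set – carbachol high, DMSO low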
TRPML3 ag: human TRPML3 channel agonists, primary screen, cell-based, HEK293 TRPML3-YFP, Fluo-8 calcium fluorescence, 3 µM; Mucolipin-3 (Homo sapiens), Q8TDD5; 220,000 tested, 0.29% active; 100% = the carbachol control signal; activation, % at 3 µM;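 active = activation above its plate's cutoff, the mean activation of the plate's test wells plus 3 SD, cut at about 12% in these data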;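 also: 0% = DMSO only wells and 100% = carbachol wells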
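Test system: TRPML3-YFP stable HEK293 cells. Doses: single point at 3 µM. Incubation: dye loading 1 h 37 °C then 30 min ambient, 125 s read. Signal: Fluo-8 calcium dye fluorescence, ex 470-495, em 515-575 nm. Measure: percent activation from peak-to-basal fluorescence ratio, scaled between DMSO and carbachol.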
CHO parental Ca: ATP-evoked calcium signal inhibitors, parental CHO, primary screen, counter-screen for OX1R antagonist project, cell-based, fluorescence, Fluo-8 calcium dye; parental CHO-K1, ATP-induced calcium, Fluo-8 fluorescence; inhibition, % at 5.6 µM; 330,000 tested, 0.63% active; AID 463079, 2010;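 active = inhibition above that plate's mean sample inhibition plus 3 SD, cut at about 26% in these data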;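 also: 0% = ATP-challenged DMSO wells and 100% = DMSO wells without ATP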
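Material – parental CHO cells · Reagent – ATP stimulus · Compound – single nominal dose of 5.6 µM per compound · Detection – Fluo-8 fluorescence · Read-out basis – percent inhibition of calcium signal · Controls – ATP-challenged DMSO wells low, unchallenged DMSO wells high · Repeats – no replicates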
* = called active by the depositor; x = no result shown. Sampled rows, rich in hits. Any-hit rate of the full collection: about 3.2%.

SMILES	OX1R antag-1	GPR7 antag	OX1R antag-2	TRPN1 ag	TRPML3 ag	CHO parental Ca
COc1ccc(C)cc1S(=O)(=O)N(C)CC(=O)NC1CCCCC1	-17.3	-0.5	2.8	-0.9	-0.2	-24.2
O=C(NCCOc1ccc(Cl)cc1)c1cccc(S(=O)(=O)N2CCCC2)c1	-30.2	x	5.7	x	x	-19.6
COc1ccccc1CCNC(=O)C(=O)NCCC1CCCCN1S(=O)(=O)c1ccccc1 (centres undefined)	-2.2	x	60.0*	x	x	-30.9
COCC(C)NC(=O)CCc1nnc(C2(c3ccc(Cl)cc3)CCC2)o1 (centres undefined)	-21.1	-7.8	3.2	-0.6	0.7	-11.5
CCn1nc([N+](=O)[O-])c(C(C#N)c2nc3cc(C(F)(F)F)ccc3s2)c(Cl)c1=O (centres undefined)	-2.3	-8.0	62.0*	-1.6	-0.7	-9.6
COc1cc(/C=C2\Oc3cc(O)ccc3C2=O)ccc1O	33.0	x	60.5*	x	x	22.4
O=C(COc1ccc(F)cc1Br)NCc1nnc2ccccn12	-0.3	x	1.9	x	x	-13.5
O=C(CNC(=O)c1ccccc1)N/N=C/c1ccccc1Cl	-27.3	-0.8	8.1	-2.0	0.2	-9.4
CC(=O)Nc1nc(-c2ccc3c(c2)CCN3S(C)(=O)=O)cs1	-2.2	1.3	8.6	2.1	0.7	-7.2
Nc1nc(-c2ccccc2)[nH]c(=O)c1N=O	-15.8	-5.6	58.5*	0.0	0.5	-3.7
Nc1ccc2c(c1)C(=O)c1ccccc1C2=O	-10.4	x	22.3	x	x	4.5
CCOc1ccccc1NC(=O)C(Sc1nnc2ccccn12)c1ccccc1 (centres undefined)	-6.2	-12.3	41.2*	-1.3	-0.5	-14.7
CC(NCc1ccc(S(N)(=O)=O)cc1)C(=O)Nc1ccc([N+](=O)[O-])cc1Cl (centres undefined)	-5.3	1.7	65.7*	2.0	1.3	-2.7
Nc1ccc(C(=O)OCC(=O)N2CCOCC2)cc1[N+](=O)[O-]	5.8	6.5	49.4*	-1.1	0.7	2.8
CC(C)Nc1nc(NC(C)C)nc(N(C)N)n1	-22.1	1.1	12.5	-0.3	0.1	99.8*
COCCN(C(=O)COC(=O)CSc1ccccc1)c1c(N)n(Cc2ccccc2)c(=O)[nH]c1=O	-17.6	x	10.1	x	x	-9.3
COc1ccc(-c2c(=O)n(OC)c3ccccc3[n+]2[O-])cc1OC	-16.7	-6.9	44.3*	x	x	-6.7
O=C(Nc1ccc(F)c(F)c1)C1CCN(S(=O)(=O)c2cccc3nonc23)CC1	3.6	16.8	17.4	x	x	4.7
CCOC(=O)CC1C(=O)NCCN1c1nc2ccc(C)cn2c(=O)c1/C=C1\SC(=S)N(C(C)CC)C1=O (centres undefined)	28.3	4.4	-0.5	20.3*	2.3	22.4
CC(C)(C)NC(=O)CN(c1cccc([N+](=O)[O-])c1)S(=O)(=O)c1ccccc1	-19.7	-0.9	2.4	-1.6	-0.1	-20.5
CCOCCCn1c(C)nc2c[n+](CC(=O)c3ccc4ccccc4c3)cc(Br)c21	-18.7	-15.2	5.1	0.8	0.1	-19.2
CCS(=O)(=O)CCSc1nc2ccccc2o1	-4.6	-13.1	28.0	0.9	0.5	-3.3
CC1CCN(C(=O)CSc2nnc3ccc(-c4cccnc4)nn23)CC1	-24.4	x	34.8*	x	x	-10.2
COc1ccc(C(=S)Nc2ccc(C)cc2)cc1	5.2	-8.3	22.9	-1.6	-1.2	73.0*
O=C1/C(=C/c2cccc([N+](=O)[O-])c2)Oc2cc(O)ccc21	14.4	5.1	28.6*	x	x	1.1
SMILES	OX1R antag-1	GPR7 antag	OX1R antag-2	TRPN1 ag	TRPML3 ag	CHO parental Ca
Nc1nonc1C(=O)NCCN=Cc1cc(Cc2ccccc2)cc(Br)c1O	16.1	-19.9	11.8	-1.4	0.3	62.5*
Cc1c(C(=O)Nc2ccccn2)oc2c(Cl)cccc12	-24.8	x	34.4*	x	x	-47.2
CCNc1c(NS(=O)(=O)c2ccc(Cl)s2)c(=O)oc2ccccc12	-23.9	-9.7	7.5	x	x	-18.0
Cc1cc(Oc2ccc(=O)[nH]n2)nc(Cl)n1	-5.8	-14.1	10.5	-0.6	0.0	-7.6
CC(C)C1/C(=N/O)CC(c2ccccc2)NC1c1ccccc1 (centres undefined)	-10.9	20.9*	2.8	-3.1	-1.0	-9.3
Cc1ccc(-c2c(C(=O)N/N=C/c3cccc(Cl)c3)nnn2-c2nonc2N)cc1	-5.4	-19.2	17.1	x	x	-0.1
CCN(CC)S(=O)(=O)c1ccc(Cl)c(NC(=S)NC(=O)C2CCCC2)c1	67.2*	x	9.0	x	x	44.5*
CC(=O)c1c(C)[nH]c(C(=O)OCCCCN2C(=O)c3ccccc3C2=O)c1C	62.5*	10.1	45.0*	9.4	6.7	74.7*
COCCCn1c(=NC(=O)c2ccncc2)c(C#N)cc2c(=O)n3cccc(C)c3nc21	-14.8	-8.2	41.0*	0.6	0.5	-6.9
CC(C)(CNc1ccc([N+](=O)[O-])cc1Cl)N1CCOCC1	-23.7	-1.6	31.0	x	x	1.5
CCC(=O)N(Cc1cc2ccccc2[nH]c1=O)c1ccccc1OC	-10.5	7.0	-2.2	x	x	-13.4
NCCCNc1ccc([N+](=O)[O-])cc1C(F)(F)F	-9.2	10.4	29.0	1.5	1.1	-2.1
Cc1cc(C(=O)COC(=O)c2ccc([N+](=O)[O-])o2)c(C)n1CC1CCCO1 (centres undefined)	-12.3	4.5	67.0*	0.2	1.3	-0.1
N#C/C(=C\c1cc2c(cc1Br)OCO2)c1ccc(C(=O)O)cc1	-11.8	-7.9	15.7	x	x	100.0*
Cc1ccc(S(=O)(=O)N2[C@@H](c3ccccc3F)C(C(=O)O)=CC[C@H]2c2ccc(Cl)c(Cl)c2)cc1	-4.3	x	66.9*	x	x	-10.2
COc1ccc(OC)c(NC(=O)COC(=O)CCNc2ccccc2OC)c1	-4.2	x	54.7*	x	x	-14.1
CCC(CC)C(=O)Nc1cccc(C(=O)Nc2ccc(S(N)(=O)=O)cc2)c1	-9.2	-17.8	19.3	1.5	0.9	-4.5
COc1ccc(Nc2oc(COc3ccc(C)cc3)nc2C#N)cc1	12.5	-1.9	29.8	-2.6	0.2	38.3*
COc1ccc(-n2nc(C(C)=O)c(=O)[nH]c2=O)cc1	-10.5	1.6	72.3	1.4	0.6	-18.9
Cc1cc(Oc2ccc3ccccc3c2)nc(SCC(=O)c2ccccc2)n1	-22.7	32.3*	33.4	0.9	0.7	-4.5
COc1ccc(CC2(CO)CCN(CC3=Cc4cc(Cl)ccc4OC3)CC2)cc1	43.1*	5.2	70.4	4.7	1.9	63.7*
COc1ccc(-n2c(C)c(C)c3c(NCCCN(C)C)ncnc32)cc1	-15.3	-11.0	13.5	x	x	-16.4
Cc1ccc2oc(-c3cccc(NC(=O)c4ccccn4)c3)nc2c1	-42.2	-19.4	68.0*	x	x	-3.6
